HTR2A ag: mouse HTR2A agonism via beta-arrestin recruitment | P35363 | CHO-K1 mHTR2A beta-arrestin complementation, luminescence; percent of 30 µM serotonin response | activation, % at 7.6 µM | 360,000 tested, 0.66% active;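 active = activation above a run cutoff, the mean activation of all tested compounds plus 3 SD, cut at about 14% in these data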
APJ ag: activates the human apelin receptor APJ; P35414; CHO-K1 APJ PathHunter beta-arrestin, luminescence; 0% DMSO wells, 100% apelin; activation, % at 20 µM; 330,000 tested, 0.11% active; AID 2520;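 active = activation more than six SD over the plate average, tested at 20 µM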
Target sequence (P35414 whole entry, looked up): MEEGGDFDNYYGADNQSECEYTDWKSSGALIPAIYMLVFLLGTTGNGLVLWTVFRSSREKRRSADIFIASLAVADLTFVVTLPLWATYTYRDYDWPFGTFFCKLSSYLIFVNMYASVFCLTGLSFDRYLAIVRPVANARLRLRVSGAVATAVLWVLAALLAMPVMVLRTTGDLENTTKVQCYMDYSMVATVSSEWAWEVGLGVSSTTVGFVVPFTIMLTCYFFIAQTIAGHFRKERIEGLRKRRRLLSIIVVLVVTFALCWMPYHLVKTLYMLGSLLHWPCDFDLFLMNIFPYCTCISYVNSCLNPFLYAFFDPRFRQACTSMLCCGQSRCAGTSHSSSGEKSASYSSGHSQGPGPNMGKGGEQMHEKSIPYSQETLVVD
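Incubation: overnight seeding, 90 min compound at 25 °C, 1 h detection; test system: PathHunter CHO-K1 APJ (AGTRL-1) beta-arrestin reporter cells; amount: 1000 cells/well; doses: one dose, 20 µM compound, 1% DMSO; measured by: beta-gal luminescence; measure: agonist-driven arrestin binding to APJ; benchmarks: negative DMSO alone, positive Apelin-13 at 10 nM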
APJ antag: APJ receptor antagonism | P35414 | CHO-K1 APJ beta-arrestin complementation, luminescence | inhibition, % at 20 µM | 330,000 tested, 0.32% active;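 active = inhibition above about 40% at 20 µM, limit read from the data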;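 note: cells challenged with 10 nM apelin-13 agonist together with compound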
CCR6 antagonist: antagonists of human CCR6 receptor. 340,000 tested, 0.49% active. inhibition, % at 20 µM. P51684. CHO-K1 CCR6 PathHunter beta-arrestin, luminescence, CCL20-stimulated;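 active = compounds whose inhibition of the agonist-driven luminescence signal at 20 µM reaches about 50%, limit read from the data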;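 note: cells stimulated with CCL20 at 14 nM final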
EBI2 block: blocks human EBI2 receptor beta-arrestin signaling. EBI2 beta-arrestin recruitment, luminescence, 7a,25-OHC stimulated. inhibition, % at 5 µM. 360,000 tested, 0.81% active. AID 651636; in the data active = inhibition above about 38%;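 note: enzyme fragment complementation signal reports receptor beta-arrestin coupling in cells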
Target sequence (P32249 whole entry, looked up, the tested form may be a part): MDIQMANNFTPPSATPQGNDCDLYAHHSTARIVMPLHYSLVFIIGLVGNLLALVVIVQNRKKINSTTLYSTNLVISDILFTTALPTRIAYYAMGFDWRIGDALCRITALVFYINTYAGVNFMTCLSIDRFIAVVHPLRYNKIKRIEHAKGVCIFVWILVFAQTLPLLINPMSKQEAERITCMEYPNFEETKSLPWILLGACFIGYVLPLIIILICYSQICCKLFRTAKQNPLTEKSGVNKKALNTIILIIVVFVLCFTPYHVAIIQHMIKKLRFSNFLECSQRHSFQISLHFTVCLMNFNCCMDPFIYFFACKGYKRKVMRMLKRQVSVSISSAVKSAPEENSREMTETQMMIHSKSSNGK
CXCR6 inh: blocks human CXCR6 beta-arrestin recruitment | AID 602244 | 360,000 tested, 0.36% active | CHO-K1 PathHunter CXCR6 beta-arrestin, luminescence | inhibition, % at 20 µM; in the data active = inhibition above about 34%, passing the limit was not always enough;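 note: antagonist mode with CXCL16 agonist at 10 nM final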
APJ ag conf: confirmation of human APJ apelin receptor agonists; shares compounds with APJ ag; CHO-K1 APJ PathHunter beta-arrestin, luminescence; activation, % at 20 µM; 310 tested, 10% active;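 active = activation above 40%, taking the highest of four retests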
APJ antag confirm: confirmation of human APJ apelin receptor antagonists; shares compounds with APJ antag; APJ beta-arrestin recruitment, luminescence, antagonist mode; inhibition, % at 20 µM; 950 tested, 66% active; AID 2766; in the data active = inhibition above about 50%
CXCR6 confirm: CXCR6 antagonism confirmation, single concentration | shares compounds with CXCR6 inh | CHO-K1 CXCR6 PathHunter beta-arrestin, luminescence | inhibition, % at 20 µM | 700 tested, 65% active;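 active = mean inhibition over four retests above 40%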;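 note: receptor stimulated with 10 nM CXCL16 agonist; beta-galactosidase fragment complementation upon beta-arrestin recruitment to receptor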
OPRM1 ag: counter-screen for mouse HTR2A agonists: human mu opioid receptor agonists; U2OS OPRM1 beta-arrestin PathHunter, luminescence; DMSO 0%, DAMGO 9.3 µM 100%; AID 624380; activation, % at 9.3 µM; shares compounds with HTR2A ag; 2,300 tested, 5.3% active;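 active = mean activation above the mean of DMSO-only wells plus 3 SD, cut at about 0.5% in these data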
m5-HT2A ag conf: mouse HTR2A agonism confirmed. shares compounds with HTR2A ag. CHO-K1 PathHunter beta-arrestin recruitment, luminescence; DMSO 0%, 30 µM serotonin 100%. activation, % at 7.6 µM. 2,300 tested, 19% active. AID 624381;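 active = mean activation across triplicates above the hit threshold derived in the original primary screen, cut at about 15% in these data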
EBI2 antag conf: confirmation of human EBI2 receptor antagonists; shares compounds with EBI2 block; inhibition, % at 5 µM; EBI2 beta-arrestin luminescence, 7a,25-OHC antagonism; 2,400 tested, 29% active; AID 651997;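 active = inhibition of at least 50%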
EBI2 ag: counter-screen for EBI2 antagonists: EBI2 agonist activity. shares compounds with EBI2 block. activation, % at 5 µM. 2,400 tested, under 10 active. EBI2-expressing cells, agonist mode, luminescence, 60 min; 0% vehicle, 100% 7α,25-dihydroxycholesterol control;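 active = activation of at least 50%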
bGal cs: beta-galactosidase inhibition counter-screen; shares compounds with EBI2 block; purified beta-galactosidase, luminescent Galacton Star, 15 min; inhibition, % at 5 µM; 2,400 tested, 1% active;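 active = replicate-average signal at least 3 plate SD below neutral wells, shown as high inhibition, flagging enzyme-inhibiting false positives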;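 note: higher means stronger loss of beta-gal luminescence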
Each line names hits and unclear results; the compound was inactive in the other large screens (follow-up assays come after a bar, where shown). In the library only some 2.1% were active in any assay of this set; here they are far more common.

CC(=O)N1Cc2cnnn2-c2ccccc2C1C#N (centres undefined)	none (no result: APJ ag, APJ antag)
Clc1ccc(C(Cl)(Cl)Cl)c(Cl)c1	none
CCN1C[C@]2(OC(=O)c3ccccc3NC(C)=O)CCC(OC)C34C5C[C@H]6C(OC)[C@]5(O)[C@](O)(C[C@@H]6OC)C(C[C@@H]32)[C@H]14 (some centres undefined)	none
CC12CN3CC(c4ccccc4)(CN(C1)C31CCCCC1)C2=O	HTR2A ag 16.4 | OPRM1 ag inactive | m5-HT2A ag conf inactive
COc1ccc(N2C(=O)/C(=C/c3ccc(C)o3)C(=O)NC2=S)c(OC)c1	HTR2A ag 22.9 | OPRM1 ag inactive | m5-HT2A ag conf inactive
CN1C(=O)C(=Cc2ccc(N3CCCCCC3)o2)C(=O)N(C)C1=S	APJ antag 47.3 | APJ antag confirm 79.4
CCC1CCCCN1CC(=O)c1ccc(OC(F)F)cc1 (centres undefined)	APJ antag 44.4 | APJ antag confirm 51.7
CCCN1CCC[C@@H](c2cccc(O)c2)C1	HTR2A ag 22.8 | OPRM1 ag inactive | m5-HT2A ag conf 63.8
CC(O)CNc1ccc([N+](=O)[O-])c2cccnc12 (centres undefined)	none
Cc1cccc(CCNCc2cc3cccc(C)c3[nH]c2=O)c1	HTR2A ag 20.9 | OPRM1 ag inactive | m5-HT2A ag conf inactive
c1coc(CN2Cc3ccccc3-n3nncc3C2)c1	HTR2A ag 17.7 (no result: APJ ag, APJ antag, CCR6 antagonist) | OPRM1 ag inactive | m5-HT2A ag conf inactive
CC1=C(O)C(=O)C=C2C1=CC=C1C2(C)CCC2(C)C3CC(C)(C(=O)O)CCC3(C)CCC12C (centres undefined)	CXCR6 inh 64.1 (no result: APJ ag, APJ antag, CCR6 antagonist) | CXCR6 confirm 53.3
NCC(O)c1cc(O)c(O)cc1F (centres undefined)	HTR2A ag 55.8 | OPRM1 ag inactive | m5-HT2A ag conf 149.5
C[C@H]1[C@@H](c2ccccc2)O[C@@H](c2ccccc2Br)N1C	none
CCCN(CC#CCOc1ccc(OC)cc1)CCC	none
CCCN1CCC[C@H](c2cccc(O)c2)C1	HTR2A ag 37.5 | OPRM1 ag inactive | m5-HT2A ag conf 122.4
NCCNc1ccc([N+](=O)[O-])c2cccnc12	HTR2A ag 22.4 | OPRM1 ag inactive | m5-HT2A ag conf inactive
CC1OC(OC2C=C3CCC4C(CCC5(C)C(c6ccc(=O)oc6)CCC45O)C3(C)CC2)C(O)C(OC2OC(CO)C(O)C(O)C2O)C1O (centres undefined)	HTR2A ag 15.5 (no result: APJ ag, APJ antag) | OPRM1 ag 6.9 | m5-HT2A ag conf inactive
Nc1c(C(=O)OCc2ccccc2)c2nc3ccccc3nc2n1Cc1cccs1	APJ antag 63.0, EBI2 block 50.2 | APJ antag confirm inactive | EBI2 antag conf inactive | EBI2 ag inactive | bGal cs inactive
COc1ccc(C(C)=O)cc1Cc1c(O)[nH]c(=S)[nH]c1=O	none
COC(=O)C1=C(C(=O)OC)C2OC1c1cc3ccccc3cc12	CCR6 antagonist 109.2, CXCR6 inh 85.1 (no result: APJ ag, APJ antag) | CXCR6 confirm 91.1
O=C1/C(=C/c2ccccc2)C[C@@]2(O)[C@H]3Cc4ccc(O)c5c4[C@@]2(CCN3CC2CC2)C1O5 (some centres undefined)	APJ antag 55.6, CCR6 antagonist 79.5, EBI2 block 54.6, CXCR6 inh 58.1 | APJ antag confirm 92.6
CCC(=O)[C@@H](C)[C@@H](O)[C@H](C)C[C@@H](C)C1OC(=O)C[C@@]2(O)CC=C(C)C(O2)C(C)=CCCC[C@H](O[C@H]2C[C@@H](OC(N)=O)[C@H](O)[C@@H](C)O2)C=C[C@H](C)C[C@H]1C (some centres undefined)	none (no result: APJ ag, APJ antag, CCR6 antagonist)
COc1cc(/C=C2\C(=O)NC(=O)N(c3ccccc3)C2=O)cc(OC)c1OC	HTR2A ag 15.1 | OPRM1 ag inactive | m5-HT2A ag conf inactive
C[C@@H](N)Cc1cnc[nH]1	HTR2A ag 15.2 | OPRM1 ag inactive | m5-HT2A ag conf inactive
CCOc1cc2[nH]c(=S)n(CCCC(=O)N3CCC4(CC3)OCCO4)c(=O)c2cc1OCC	APJ ag 34.8 | APJ ag conf inactive
N#Cc1c(/N=C/c2ccc(O)cc2O)sc2c1C1CCN2CC1	APJ antag 42.3 | APJ antag confirm inactive
COc1ccc(N2C(=O)/C(=C/c3ccc(OC)c(OC)c3)C(=O)NC2=S)cc1	none
CCOP(=O)(OCC)c1cc(C)c(O)c(C(C)(C)C)c1	none
CCN(CC)C(=O)COc1cc(C)cc2oc(=O)c3c(c12)CCCC3	HTR2A ag 14.4 | OPRM1 ag inactive | m5-HT2A ag conf inactive
CN1CCC(c2c[nH]c3ccc(O)cc23)CC1	HTR2A ag 49.7 (no result: APJ ag, APJ antag) | OPRM1 ag inactive | m5-HT2A ag conf 31.7
c1ccc(CN2Cc3ccccc3-n3nncc3C2)cc1	none (no result: APJ ag, APJ antag, CCR6 antagonist)
CC(N)C(=O)OC(C)(C)Cc1ccc(Cl)cc1 (centres undefined)	none
Cc1nc2ccsc2c(=O)n1-c1ccccc1Cl	none
CC[N+](CC)(CC#CCO)CC#Cc1ccccc1	none
Oc1ccc2c3c1OC1c4[nH]c5ccccc5c4C[C@@]4(O)C(C2)N(CC2CC2)CC[C@]314 (some centres undefined)	none
CN1C(=O)C(=Cc2ccc(N3CCOCC3)o2)C(=O)N(C)C1=O	none
Cc1cccc(-n2c(O)c(C=NCc3cccnc3)c(=O)[nH]c2=O)c1C	none

Bioassay records deposited in PubChem by several laboratories.
